In the EternaBench riboswitch data:

System: MS2 coat protein
Assay: apparent Kd, MS2 coat protein; higher = weaker binding; RNA-MaP array
Method in brief: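 Designed RNAs were transcribed in place on an Illumina sequencing chip from sequenced DNA templates. At room temperature and with or without input ligand, they were incubated with fluorescently labeled MS2 coat protein from 1.5 nM to 3 μM, for 0.8–1.5 h at the lowest and 10–20 min at the highest concentrations. Apparent Kd is the median of the binding-curve fits made per cluster, with designs measured on fewer than 10 clusters excluded.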

[1] = designed as: OFF switch for flavin mononucleotide, no ligand
[2] = ligand present: flavin mononucleotide, designed as: OFF switch for flavin mononucleotide
[3] = designed as: ON switch for flavin mononucleotide, no ligand
[4] = ligand present: flavin mononucleotide, designed as: ON switch for flavin mononucleotide

| Sequence | apparent Kd [1] | apparent Kd [2] | apparent Kd [3] | apparent Kd [4] | other results |
| --- | --- | --- | --- | --- | --- |
| GACGCUGCAGGAUAUACUACGAGACUCACCCACAUUAUAUGACAUGAGGAUCACCCAUGUAGAAGGGCAAUGUG | 10.4 nM | 12.6 nM |  |  |  |
| AAGGGUCAACAGAAGGUUGUCGAACAUUGCGCCAAAGGAUAUGUCUACCGUUUAAGCGUUCGUCACAUGAGGAUCACCCAUGUU |  |  | 26.8 nM | 18.3 nM |  |
| GAGAGAAAGCCAGGAUAUUAGAACUAGGCACAUGAGGAUCACCCAUGUGGUGAUGAUCAUAAGACUAAGAAGGGGCACCGGAUU |  |  | 521 nM | 450 nM |  |
| GCUUGACAUGAGGAUCACCCAUGUAAAUGAGAGACAGGAUAUACGAGACACGUAGGGUAGGUAGAAGGGUCGACUG |  |  | 15.1 nM | 9.69 nM |  |
| CCAGUGGGUGGAGGAUAUGAUGACAAACUGUGUUCAGAAGGCCACCUCAAGACACGAACAUGAGGAUCACCCAUGUCCCAACCU |  |  | 227 nM | 15.8 nM |  |
| CACCUCCAAGGAUAUACAUGAGGAUCACCCAUGUGGAUAACCUGGGCGCGCCGAGCAAGUAGAAGGUGGAUUGG | 10.9 nM | 14.7 nM |  |  |  |
| CAAUGAACAUGAGGAUCACCCAUGUAGUAAUGCGAGAAAACGAAGGAUAUAGCGAUACUACAUAGCAAGAAGGUCGCAAACAUA |  |  | 40.4 nM | 30.7 nM |  |
| AAGGAGUUAGGAUAUCCGUGCGUUGACAUGAGGAUCACCCAUGUGUUGAUAAACCUACUAGGAGAAGGAACGAUAC | 20.7 nM | 15.2 nM |  |  |  |
| AAAUAUAAUCAGAAGGGUUGCUAAACAUGAGGAUCACCCAUGUGAUAACGAUACGAGUAAAUCGAACAGGAUAUGAUGCAGGUU |  |  | 16.5 nM | 12 nM |  |
| AAACAAAUGCAAGGAUAUCAUAAUACAAACAGGAGAGAAGGUGCAGAGCACAUGAGGAUCACCCAUGUCCUAGGAUAUUCCUAA |  |  | 121 nM | 80.4 nM |  |
| UCUAGAUCAUCGUGACAUGAGGAUCACCCAUGUCUGCGGGCAAGAAGGUGGUCGUUGUCUAACACCAAGGAUAUUGAGGGAGGU |  |  | 51.5 nM | 30.4 nM |  |
| GGUUCAUCGUCGGCCGCCACUCACAUGAGGUGGAGCUGUAAACAUGAGGAUCACCCAUGUUGUUAGAGGACCGGGACGUGACGGC |  |  |  |  | apparent Kd (designed as: OFF switch for tryptophan, no ligand): 33.8 nM; apparent Kd (ligand present: tryptophan, designed as: OFF switch for tryptophan): 36.7 nM |
| GACCGUGUCAAUCAUCAUCAACAUGAGGAUCACCCAUGUACCAAGGAUAUCUCGCACUACAAGUCAGAGAAGGUGGGUUUACUC |  |  | 241 nM | 152 nM |  |
| UGGAAAUGAAUAGGAUAUCAGUGUUGUCUAUAACAUGAGGAUCACCCAUGUUUCCAUUGGCCUCGUGAGAAGGAUUCUAGUAUU |  |  | 81.6 nM | 22.3 nM |  |
| CUAGGUCAAGGAUAUACAUGAGGAUCACCCAUGUAAGAACCUAGUAGGGUCGUCCGAGGUAGAAGGUGAGCAUU | 24.9 nM | 19.6 nM |  |  |  |
| AGACCCUAGCAGAAGGCCCGCGACAUCCAAGAGGGAGGAUAUGCCACUAGAGCAAGCUUUGCACAUGAGGAUCACCCAUGUCCU |  |  | 132 nM | 56.6 nM |  |
| UAGGAUAACACAGGAUAUACCCUUGUCGUCGGUUCUAAAUUACAUGAGGAUCACCCAUGUCUAAGGUAGAAGGGUGUUUGCGGU | 31.6 nM | 29.6 nM |  |  |  |
| GCAGGUAAGUAGAAGGGUCGCACCAUACUGACGACAGGAUAUACUGUCCGAAACUCGUCAUUACAUGAGGAUCACCCAUGUUUA | 21.2 nM | 11.1 nM |  |  |  |
| AGAAAUACAUGAGGAUCACCCAUGUGCAUCCUGACUAGUUGACAGGAUAUCAGUCUUACCUGGGCUGAGAAGGGUCCGCGUAGC | 19.8 nM |  |  |  |  |
| AUGAGUAUUAAAGGAUAUCACUUAAUUGAUUGAUGAGAAGGUUAGAUGGCAUACAUGAGGAUCACCCAUGUGGUUUCAUGCGGU | 86.3 nM | 59.2 nM |  |  |  |
| GGCGUAUCAGGAUAUGCGUUUUGAGACAUGAGGAUCACCCAUGUCCUUAGCUCAGUUAAAGCAGAAGGGAUUAUUA | 16.9 nM | 34.1 nM |  |  |  |
| GGCUCCGUAGGAUAUCGUAUUAGCGACAUGAGGAUCACCCAUGUUCAUUUGUCCUCAAUACGAGAAGGACGAACUC | 16.1 nM | 18.3 nM |  |  |  |
| AAACGACAUGAGGAUCACCCAUGUACCUUUUACCUAGGAUAUCAGGUGCAUCAUACGUGCUGAGAAGGAGGCUCGC |  |  | 64.1 nM | 59.7 nM |  |
| GAGAGGGCUUGAGGAUAUCUUCACUCCGACAUGAGGAUCACCCAUGUAUUCCGUUGAUCGUUGGGAGAGAAGGCAACUUUGUAA | 58 nM | 54 nM |  |  |  |
| AUGCCUCCACUAGGAUAUUACAUCUACAUUUCCACUUUCAAACAGACAUGAGGAUCACCCAUGUGUAAGAAGGAGUGCCUAGAG |  | 8.45 nM |  |  |  |
| CGAAAACAUGAGGAUCACCCAUGUUAGGAUAUGAGGAUGGUAUAGUAUACGGUGUAGAUCAGAAGGAACGGUGG | 11.4 nM | 11.6 nM |  |  |  |
